Results on 16 compounds are retold here after ChEMBL document CHEMBL1764968, “Structural simplification of bioactive natural products with multicomponent synthesis. 3. Fused uracil-containing heterocycles as novel topoisomerase-targeting agents” (2011).

What all share (type): functional
One assay deals with HeLa. Kind of assay: Cytotoxicity against human HeLa cells after 72 hrs by MTT assay. In outline: (§1)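 Cells plated 24 h in 96-well plates at 10,000–40,000 cells/mL depending on line. U373 grown in MEM, other lines in RPMI, both with 5% heat-inactivated FCS. Cells exposed to compounds (or none, control) for 72 h. MTT reduction to formazan read at 570 nm against 630 nm reference. Sextuplicate per condition.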

The next assay has as its system A549. Put plainly: Cytotoxicity against human A549 cells after 72 hrs by MTT assay. Conditions: A549, 72 h. In outline: as §1
For orientation: Formazan colour is commonly taken as a measure of viable cells.

Another assay relates to MCF7. Put plainly: Cytotoxicity against human MCF7 cells after 72 hrs by MTT assay. Conditions: MCF7, 72 h. In a few lines: as §1
The subject of another assay is Jurkat. Put plainly: Cytotoxicity against human Jurkat cells after 72 hrs by MTT assay. In outline: as §1

Where only a bound is given, the exact number is not on record here.

As for `O=C1C2=C(Nc3[nH]c(=O)[nH]c(=O)c3C2c2ccc(C(F)(F)F)cc2)c2ccccc21` (centres undefined), the GI50 – broadly, the concentration that inhibits growth by half – was determined as 5.6 µM in the assay with HeLa, 5.2 µM in the assay on A549, 1.5 µM with MCF7 and 2.2 µM in the assay on Jurkat.

Regarding `CCOc1ccc(-c2c3c(nc4[nH]c(=O)[nH]c(=O)c24)-c2ccccc2C3=O)cc1`, the GI50 in the assay with HeLa is 5.3 µM; in the assay with A549, 6 µM; in the assay with MCF7 it was 5.6 µM; with Jurkat, 0.76 µM.

As to `Cc1ccc(-c2c3c(nc4[nH]c(=O)[nH]c(=O)c24)-c2ccccc2C3=O)cc1`, the GI50 came out at 6.4 µM in the assay on HeLa, 5.8 µM in the assay with A549, 6.4 µM in the assay with MCF7 and 1.1 µM with Jurkat.

In the case of `O=C1c2ccccc2-c2nc3[nH]c(=O)[nH]c(=O)c3c(-c3ccc(C(F)(F)F)cc3)c21`, the GI50 in the assay with HeLa was 3.8 µM; in the assay with A549, 7.8 µM; in the assay on MCF7 it was 5.6 µM; with Jurkat it was 0.96 µM.

In the case of `O=C1C2=C(Nc3[nH]c(=O)[nH]c(=O)c3C2c2ccc(OC(F)(F)F)cc2)c2ccccc21` (centres undefined), the GI50 in the assay on HeLa came to 5.6 µM; in the assay with A549, 5.7 µM; in the assay on MCF7, 5.8 µM; in the assay on Jurkat, 0.96 µM.

For `CC(C)c1ccc(C2C3=C(Nc4[nH]c(=O)[nH]c(=O)c42)c2ccccc2C3=O)cc1` (centres undefined), the GI50 in the assay with HeLa was 5.8 µM; in the assay on A549, > 10 µM; in the assay with MCF7, 9.1 µM; in the assay with Jurkat, 0.96 µM.

Take `Cc1ccc(C2C3=C(Nc4[nH]c(=O)[nH]c(=O)c42)c2ccccc2C3=O)cc1` (centres undefined): the GI50 with HeLa worked out at 8.6 µM; in the assay with A549, 5.9 µM; with MCF7, 7.6 µM; in the assay with Jurkat, 5.6 µM.

Turning to `CCOc1ccc(C2C3=C(Nc4[nH]c(=O)[nH]c(=O)c42)c2ccccc2C3=O)cc1` (centres undefined), the GI50 with HeLa was 7.4 µM; in the assay with A549 it was 5.8 µM; in the assay on MCF7, 6.6 µM; with Jurkat, 0.91 µM.

`CC(C)c1ccc(-c2c3c(nc4[nH]c(=O)[nH]c(=O)c24)-c2ccccc2C3=O)cc1`: the GI50 with HeLa came to 0.85 µM; in the assay on A549 it was 8.2 µM; in the assay on MCF7, 6.9 µM; with Jurkat, 0.49 µM.

As for `O=C1c2ccccc2-c2nc3[nH]c(=O)[nH]c(=O)c3c(-c3ccc(F)c(Br)c3)c21`, the GI50 in the assay with HeLa was found to be 5.6 µM; in the assay with A549, 2.8 µM; in the assay with MCF7, 5.5 µM; with Jurkat, 0.98 µM.

Turning to `O=C1c2ccccc2-c2nc3[nH]c(=O)[nH]c(=O)c3c(-c3ccc(OC(F)(F)F)cc3)c21`, the GI50 in the assay with HeLa amounted to 5.8 µM; in the assay with A549 it was 8 µM; in the assay on MCF7 it was 6.6 µM; in the assay with Jurkat, 0.95 µM.

Turning to `O=C1c2ccccc2-c2nc3[nH]c(=O)[nH]c(=O)c3c(-c3ccc4c(c3)OCCO4)c21`, the GI50 in the assay on HeLa was 8.8 µM; in the assay on A549, 7.5 µM; with MCF7, 8.5 µM; in the assay on Jurkat, 5.5 µM.

Take `O=C1C2=C(Nc3[nH]c(=O)[nH]c(=O)c3C2c2ccnc3ccccc23)c2ccccc21` (centres undefined): the concentration for 50% growth inhibition (GI50) in the assay on HeLa was determined as 5.6 µM; in the assay with A549, 8.6 µM; with MCF7 it was 9.4 µM; with Jurkat, 8.2 µM.

With `O=C1c2ccccc2-c2nc3[nH]c(=O)[nH]c(=O)c3c(-c3ccnc4ccccc34)c21`, the GI50 in the assay on HeLa was 7.6 µM; in the assay on A549, > 10 µM; in the assay with MCF7 it was 9.5 µM; in the assay on Jurkat, 8.2 µM.

As for `O=C1C2=C(Nc3[nH]c(=O)[nH]c(=O)c3C2c2ccc(F)c(Br)c2)c2ccccc21` (centres undefined), the GI50 was 5.4 µM in the assay with HeLa, 5.6 µM in the assay on A549, 5.5 µM with MCF7 and 0.99 µM with Jurkat.

For `O=C1C2=C(Nc3[nH]c(=O)[nH]c(=O)c3C2c2ccc3c(c2)OCCO3)c2ccccc21` (centres undefined), the GI50 with HeLa is 5.4 µM; in the assay with A549 it was 7.8 µM; in the assay with MCF7, 8.4 µM; with Jurkat, 6.9 µM.
